# Laboratory results reported in ChEMBL document CHEMBL1126587, “Novel 6-alkoxypurine 2',3'-dideoxynucleosides as inhibitors of the cytopathic effect of the human immunodeficiency virus” (J Med Chem, 1993).
# B1: Adenosine deaminase (Bos taurus), P56658 (protein)
# chain: MAQTPAFNKPKVELHVHLDGAIKPETILYYGRKRGIALPADTPEELQNIIGMDKPLSLPEFLAKFDYYMPAIAGCREAVKRIAYEFVEMKAKDGVVYVEVRYSPHLLANSKVEPIPWNQAEGDLTPDEVVSLVNQGLQEGERDFGVKVRSILCCMRHQPSWSSEVVELCKKYREQTVVAIDLAGDETIEGSSLFPGHVKAYAEAVKSGVHRTVHAGEVGSANVVKEAVDTLKTERLGHGYHTLEDATLYNRLRQENMHFEVCPWSSYLTGAWKPDTEHPVVRFKNDQVNYSLNTDDPLIFKSTLDTDYQMTKNEMGFTEEEFKRLNINAAKSSFLPEDEKKELLDLLYKAYGMPSPASAEQCL
# Key:
# [1] = substrate: Nc1ncnc2c1ncn2[C@H]1CC[C@@H](CO)O1; assay: Compound was tested for adenosine deaminase assay in calf intestine
# Procedure, shortened: (§1)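 Calf intestinal adenosine deaminase, dialyzed against deionized water to remove ammonium sulfate. Dealkoxylation/deamination followed spectrophotometrically at 25 °C, pH 6.8 (adenosine: Δε −5.85 mM⁻¹cm⁻¹ at 270 nm). Km from initial velocity analysis. Relative velocity compares 100 μM dideoxynucleoside against 100 μM adenosine.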
# [2] = substrate: COc1ncnc2c1ncn2C1CCC(CO)O1; assay: (§2) Michaelis-Menten constant for adenosine deaminase assay in calf intestine; procedure, shortened: as §1
# [3] = substrate: CCOc1ncnc2c1ncn2C1CCC(CO)O1; assay: as §2; procedure, shortened: as §1
protein,measurement,setting,value
B1,Km,[1],45 µM
same,Km,[2],150 µM
same,Km,[3],650 µM
